Consider five compounds from ChEMBL document CHEMBL1909617, “Bioactive dammarane-type saponins from Operculina turpethum” (J Nat Prod, 2011).

Structures are written as SMILES.

The nature of data set [1]: Cytoprotective activity in human embryo L02 cells assessed as inhibition of D-galactosamine-induced cytotoxicity at 6.25 ug/ml treated for 1 hr prior to D-galactosamine challenge measured after 48 hrs by MTT assay relative to control. Type of data set: functional. A digest of the protocol:
(§1)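 L-02 human embryo liver cells in RPMI-1640 with 10% heat-inactivated FBS, penicillin, streptomycin, L-glutamine; seeded 2 × 10^4 cells/mL, grown 24 h at 37 °C, 5% CO2. Fresh medium with compound (diluted from 1 mg/mL DMSO stock) for 1 h, then 5 mM D-GalN for 48 h. MTT read at 570 nm; inhibition (%) = (OD compound − OD GalN control)/(OD blank − OD control) × 100; n = 3, mean ± SD.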
For orientation: Tetrazolium dyes change colour on reduction, which living cells bring about.

Data set [2] is described as follows: Cytoprotective activity in human embryo L02 cells assessed as inhibition of D-galactosamine-induced cytotoxicity at 12.5 ug/ml treated for 1 hr prior to D-galactosamine challenge measured after 48 hrs by MTT assay relative to control. In kind it is functional. A digest of the protocol:
as §1

The nature of data set [3]: Cytotoxicity against human embryo L02 cells assessed as cell viability after 48 hrs by MTT assay. Type of data set: cell-based. The following applies: read-out: MTD. A digest of the protocol: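 Human embryo liver L-02 cells in RPMI-1640 with 10% heat-inactivated FBS, penicillin, streptomycin and L-glutamine, seeded at 2 × 10^4 cell/mL and grown 24 h at 37 C, 5% CO2. Medium replaced by serial dilutions of compound (from 1 mg/mL DMSO stock), 48 h exposure. MTT added for 4 h, formazan dissolved in DMSO, OD 570 nm. Viability = OD(compound)/OD(control) × 100; maximum nontoxic concentration derived.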

A short description of data set [4]: Cytoprotective activity in human embryo L02 cells assessed as inhibition of D-galactosamine-induced cytotoxicity at 3.13 ug/ml treated for 1 hr prior to D-galactosamine challenge measured after 48 hrs by MTT assay relative to control. In kind it is functional. A digest of the protocol:
as §1

Data set [5] is described as follows: Cytoprotective activity in human embryo L02 cells assessed as inhibition of D-galactosamine-induced cytotoxicity at 1.56 ug/ml treated for 1 hr prior to D-galactosamine challenge measured after 48 hrs by MTT assay relative to control. Type of data set: functional. The procedure, abridged: as §1

Broadly, the inhibition is the relative decrease from the control value, in per cent. As to `CC(C)[C@]1(CO)CC[C@@](C)([C@H]2[C@H](O)C[C@]3(C)[C@@H]2CC[C@@H]2[C@@]4(C)CC[C@H](O[C@@H]5O[C@H](CO)[C@@H](O)[C@H](O)[C@H]5O[C@@H]5O[C@H](CO)[C@@H](O)[C@H](O)[C@H]5O)C(C)(C)[C@@H]4CC[C@]23C)O1` [OPERCULINOSIDE A], the inhibition at 6.25 µg/mL in data set [1] is -14.7%. In data set [2], the inhibition at 12.5 µg/mL was determined as 46.7%. For the same compound, the MNTC at 48 h in data set [3] was determined as 12.5 µg/mL. In addition, in data set [4], the inhibition at 3.13 µg/mL is -22.8%.
For the compound `CC(C)[C@]1(CO[C@@H]2O[C@H](CO)[C@@H](O)[C@H](O)[C@H]2O)CC[C@@](C)([C@H]2[C@H](O)C[C@]3(C)[C@@H]2CC[C@@H]2[C@@]4(C)CC[C@H](O[C@@H]5O[C@H](CO)[C@@H](O)[C@H](O)[C@H]5O[C@@H]5O[C@H](CO)[C@@H](O)[C@H](O)[C@H]5O)C(C)(C)[C@@H]4CC[C@]23C)O1` [OPERCULINOSIDE B], the inhibition at 6.25 µg/mL in data set [1] is 10.4%. The inhibition at 12.5 µg/mL in data set [2] is -6.9%. Moreover, the MNTC at 48 h in data set [3] was 100 µg/mL. Also, the inhibition at 3.13 µg/mL in data set [4] was 3.5%.
Turning to `CC(C)(O)[C@@H]1CC[C@@](C)([C@H]2[C@H](O)C[C@]3(C)[C@@H]2CC[C@@H]2[C@@]4(C)CC[C@H](O[C@@H]5O[C@H](CO)[C@@H](O)[C@H](O)[C@H]5O[C@@H]5O[C@H](CO)[C@@H](O)[C@H](O)[C@H]5O)C(C)(C)[C@@H]4CC[C@]23C)O1` [OPERCULINOSIDE C], the inhibition at 6.25 µg/mL in data set [1] is 69.5%. In addition, the inhibition at 12.5 µg/mL in data set [2] amounted to 44.1%. Also, the MNTC at 48 h in data set [3] worked out at 50 µg/mL. In addition, in data set [4], the inhibition at 3.13 µg/mL turned out to be 16.7%.
For `CC(C)(O[C@@H]1O[C@H](CO)[C@@H](O)[C@H](O)[C@H]1O)[C@@H]1CC[C@@](C)([C@H]2[C@H](O)C[C@]3(C)[C@@H]2CC[C@@H]2[C@@]4(C)CC[C@H](O[C@@H]5O[C@H](CO)[C@@H](O)[C@H](O)[C@H]5O[C@@H]5O[C@H](CO)[C@@H](O)[C@H](O)[C@H]5O)C(C)(C)[C@@H]4CC[C@]23C)O1` [OPERCULINOSIDE D], in that order: 6.3%, 22.2%, 100 µg/mL and 5.5%.
Regarding `COc1cc(C2Oc3cc([C@H]4Oc5cc(O)cc(O)c5C(=O)[C@@H]4O)ccc3OC2CO)ccc1O` (stereo not given in full) [SILIBININ], the inhibition at 6.25 µg/mL in data set [1] worked out at 28.2%. Also, the MNTC at 48 h in data set [3] is 6.25 µg/mL. Moreover, the inhibition at 1.56 µg/mL in data set [5] worked out at 10.1%. Besides, the inhibition at 3.13 µg/mL in data set [4] is 33.4%.
